# This is a sample that favours compounds with a hit; in the whole collection about 1.6% have one here.
# S100A4 MyoIIA – inhibitors of human S100A4 binding to myosin IIA peptide; hit rate 0.14% among 360,000; P26447; inhibition, % at 10.7 µM; S100A4/TAMRA-MyoIIA peptide fluorescence polarization;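 active = mean inhibition of at least 70% across replicates, with every replicate also reaching that level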
#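 Material: S100A4 monomer protein | Medium: HEPES pH 7.2 with CaCl2, KCl, NaCl, DTT, Triton | Reagent: Labelled myosin peptide probe, 5 nM | Doses: One dose per compound | Times: 5 min incubation before reading | Benchmarks: Neutral control DMSO, positive control TFP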
# RAD54 branch – blocks human RAD54 Holliday junction branch migration | Q92698 | FAM/BHQ fluorescence | inhibition, % at 10.4 µM | hit rate 0.14% among 360,000 | AID 602329;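 active = mean normalized replicate activity at least 40 and at least half of replicates scoring 40 or more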;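 note: 0% = median of neutral control wells and 100% = median of positive control wells; inhibitors cause a drop in the FAM fluorescence signal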
# Target sequence (Q92698 whole entry, looked up): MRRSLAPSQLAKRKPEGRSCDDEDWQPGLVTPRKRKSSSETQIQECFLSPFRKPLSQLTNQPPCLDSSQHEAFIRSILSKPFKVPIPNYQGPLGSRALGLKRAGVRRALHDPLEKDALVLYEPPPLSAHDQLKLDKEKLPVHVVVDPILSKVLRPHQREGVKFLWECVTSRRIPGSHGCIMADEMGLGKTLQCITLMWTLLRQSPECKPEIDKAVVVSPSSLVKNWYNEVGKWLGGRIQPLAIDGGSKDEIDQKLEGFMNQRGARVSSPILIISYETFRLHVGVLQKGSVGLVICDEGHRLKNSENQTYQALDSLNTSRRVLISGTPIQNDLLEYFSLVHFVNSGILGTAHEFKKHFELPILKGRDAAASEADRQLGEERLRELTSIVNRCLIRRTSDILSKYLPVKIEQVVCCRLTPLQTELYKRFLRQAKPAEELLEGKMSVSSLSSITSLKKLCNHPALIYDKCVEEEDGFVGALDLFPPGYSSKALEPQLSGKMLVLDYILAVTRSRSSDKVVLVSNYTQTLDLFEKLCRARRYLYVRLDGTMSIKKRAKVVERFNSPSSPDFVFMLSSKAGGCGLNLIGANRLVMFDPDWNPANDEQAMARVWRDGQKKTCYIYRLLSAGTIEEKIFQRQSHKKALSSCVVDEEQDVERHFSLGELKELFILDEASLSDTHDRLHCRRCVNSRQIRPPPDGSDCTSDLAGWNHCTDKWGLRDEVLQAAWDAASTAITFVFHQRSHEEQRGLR
# SR-BI DiI inh – inhibitors of mouse SR-BI mediated HDL lipid uptake | inhibition, % at 12.5 µM | Q61009 | ldlA[mSR-BI] CHO cells, DiI-HDL uptake fluorescence, 3 h | AID 488896 | hit rate 0.96% among 320,000;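 active = mean replicate inhibition of at least 70% and a set share of replicates each scoring 70 or more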;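 note: 0% = median of neutral control wells and 100% = median of positive control wells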
# PvdQ acylase – P. aeruginosa PvdQ acylase inhibition. hit rate 0.063% among 340,000. purified PvdQ acylase, fluorescence plate reader. AID 488965. inhibition, % at 10 µM; in the data active = inhibition above about 30%, passing the limit was not always enough;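 note: 0% = vehicle neutral wells and 100% = reference inhibitor wells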
# SR-BI uptake up – SR-BI HDL lipid transfer activation. CHO ldlA[mSR-BI] cells, DiI-HDL uptake fluorescence, 3 h; 100 = double the neutral-control signal. hit rate 0.096% among 320,000. activation, % at 12.5 µM;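 active = mean replicate activation of at least 60% and every replicate at or above 60%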;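 note: 0% = median plate neutral-control signal and 100% = twice that signal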
#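 System: LDL receptor-deficient CHO ldlA cells overexpressing murine SR-BI | Timing: 3 h uptake period with compound, 37 °C | Medium: HEPES-buffered (25 mM, pH 7.4) F12 plus 0.5% BSA | Dosing: Single-point compound dose | Signal: Bottom-read fluorescence, 550/595 nm | Read-out: Retained DiI signal reflecting DiI-HDL uptake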
# dFosB activator – activators of mouse delta FosB homodimer | purified delta FosB, TAMRA-CDK5 oligo fluorescence polarization; percent of positive-control signal above neutral wells | activation, % at 25 µM | hit rate 0.99% among 340,000 | AID 493131;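 active = mean activation above about 17%, with every replicate also reaching it, limit read from the data, passing the limit was not always enough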
# * = called active by the depositor; / = not tested or not shown.
SMILES,S100A4 MyoIIA,RAD54 branch,SR-BI DiI inh,PvdQ acylase,SR-BI uptake up,dFosB activator
CCCNC(=O)Nc1ccc2c(c1)OC[C@@H](C)N(Cc1ccc(-c3ccccn3)cc1)C[C@@H](C)[C@@H](OC)CN(C)C2=O,0,-14,/,/,/,/
COc1ccccc1-c1cnc2c(c1)C(=O)N([C@@H](C)CO)C[C@@H](C)[C@@H](CN(C)CC1CCOCC1)O2,-5,-1,/,/,/,/
Cc1ccc(C)c(N2CCN(C(=S)Nc3ccc4nc(N5CCOCC5)cc(C)c4c3)CC2)c1,/,1,87*,-19,-87,1
CC(=O)c1sc(N/N=C/c2cccc(O)c2)nc1C,-10,11,/,0,/,1
COc1ccc(N=C2S/C(=C\c3ccc(OC(C)C(=O)O)c(OC)c3)C(=O)N2CCc2c[nH]c3ccccc23)cc1 (centres undefined),5,/,75*,-2,-75,-18
Cc1ccc(NS(=O)(=O)c2ccc(NC(=O)c3ccccc3C(=O)O)cc2)c(C)c1,1,/,-14,-2,14,3
C/C(=C\C(=O)c1ccccc1)NNC(=O)c1ccc(Cl)cc1,26,5,91*,3,-91,2
Nc1ccc2cc3[nH]c4cc(N)ccc4c3nc2c1,17,/,-5,-13,5,67*
C[C@H](CO)N1C[C@H](C)[C@H](CN(C)C(=O)CN(C)C)Oc2cc(C3=CCCC3)ccc2S1(=O)=O,-13,1,/,/,/,/
COc1ccc2oc(/C=C/N(C)C)c(C(=O)c3ccc(Cl)cc3)c2c1,-1,2,78*,5,-78,-8
Nc1nonc1-n1nnc(C(=O)N/N=C/c2ccc(O)cc2)c1COc1ccc(F)cc1,-1,-4,14,-6,-14,-4
COc1ccc(C(=O)Nc2cccc(-c3ccc(N4CCOCC4)nn3)c2)cc1OC,2,9,75*,-6,-75,-7
CCOc1ccccc1NC(=O)/C=C/c1ccccc1[N+](=O)[O-],/,/,82*,-2,-82,-12
CCOC(=O)c1ccc(S(=O)(=O)N2CCC(C(=O)O)CC2)cc1,-1,-8,-69,-6,69*,2
Cc1cc(N2CCOCC2)nc2ccc(NC(=S)N3CCN(c4ccccc4)CC3)cc12,0,/,54,8,-54,3
CCN(CC)c1ccc(/C=N/Nc2nc3ccccc3[nH]2)cc1,/,2,24,0,-24,39*
O=C(/C=C\c1ccc2c(c1)OCO2)Nc1c2c(nn1-c1ccc(Cl)cc1)CSC2,4,15,75*,-4,-75,-5
CC(=O)N[C@@H]1C=C[C@H](CC(=O)NCc2ccc(Cl)cc2)O[C@H]1CO,-3,-1,/,/,/,/
O=C(N/N=C/c1ccccc1)c1cccc2ccccc12,-3,/,-4,2,4,0
COc1ccc(NC(=O)Nc2ccc3c(c2)[C@H]2C[C@@H](CC(=O)N4CCN(C)CC4)O[C@H](CO)[C@H]2O3)cc1,-10,0,/,/,/,/
CO[C@H]1CN(C)C(=O)c2ccc(NC(C)=O)cc2OC[C@H](C)N(Cc2ccccc2F)C[C@@H]1C,8,/,/,/,/,/
CSc1sc(C(=O)NN)c2c1C1(CCC2)SCCS1,-1,12,107*,-17,-107,-6
O=C(/C=C/c1ccc(Cl)cc1)N1CCN(CCN2C(=O)c3cccc4cccc(c34)C2=O)CC1,-3,-10,78*,-10,-78,-3
Cc1ccc(C)c(NC(=O)CCc2c(C)nn(-c3ccc(N4CCCCC4)nn3)c2C)c1,-2,12,83*,-5,-83,-8
COc1ccccc1C(=O)Nc1ccc2c(c1)CN(C(=O)CSC)CC2,1,-1,37,4,-37,-7
SMILES,S100A4 MyoIIA,RAD54 branch,SR-BI DiI inh,PvdQ acylase,SR-BI uptake up,dFosB activator
CN1CCN(c2ccccc2NC(=O)c2cc3ccccc3o2)CC1,/,17,13,-3,-13,-21
Cc1ccccc1Nc1nc(NCc2ccco2)c2ccccc2n1,2,5,13,-1,-13,36*
CSc1sc(C(=O)NNC(C)=O)c2c1C1(CCC2)SCCS1,-4,/,7,2,-7,-7
COc1ccc(NC(=O)N[C@@H]2CC[C@H](CCNS(=O)(=O)c3cccc(Cl)c3)O[C@@H]2CO)cc1,18,-2,/,/,/,/
CO[C@@H]1CN(C)C(=O)c2cc(NC(=O)Nc3cccc(F)c3)ccc2OC[C@@H](C)N(C(=O)Nc2c(C)noc2C)C[C@H]1C,-1,-2,/,/,/,/
O=C(Cc1ccccn1)N[C@H]1CC[C@H](CCn2cc(-c3ccccc3)nn2)O[C@@H]1CO,1,-2,/,/,/,/
CCCCC(=O)Nc1ccc(NC(=O)c2ccc([N+](=O)[O-])cc2)cc1OC,1,/,30,-14,-30,7
C[C@@H]1CN([C@H](C)CO)C(=O)c2cc(-c3ccccc3)cnc2O[C@@H]1CN(C)C(=O)c1ccccn1,9,4,/,/,/,/
COc1ccc(-c2cnnn2-c2ccc(NC(=O)/C=C/c3ccc(OC)c(OC)c3)cc2)cc1,-1,/,61,-2,-61,2
COC(=O)c1c(NC(=S)Nc2ccccc2Cl)sc(C)c1C,/,-6,75*,-6,-75,-3
CN(C)CCCN(C(=O)c1ccc(S(=O)(=O)N2CCc3ccccc3C2)cc1)c1nc2ccc(F)cc2s1,-1,5,13,0,-13,69*
Cc1nc(N2CCC(C)CC2)c2c(C)c(C(=O)Nc3cccc(C(F)(F)F)c3)sc2n1,/,/,87*,5,-87,-6
COc1ccc(S(=O)(=O)N2C(=O)/C(=C3\SC(N)=NC3=O)c3ccccc32)cc1,2,-10,-17,-4,17,24*
Cn1c(CSc2ncn[nH]2)nc2ccccc21,/,-2,-68,-11,68*,0
COc1ccc2c3c(n(C)c2c1)[C@@H](CO)N(C(=O)c1ccccn1)CC31CCN(C(C)=O)CC1,7,/,/,/,/,/

# Source: PubChem
